Data: ChEMBL document CHEMBL3091364, “Benzyloxybenzylammonium chlorides: Simple amine salts that display anticonvulsant activity” (Bioorg Med Chem, 2013)
Calls of active or inactive are those of the source. The calls are words filed in the database; no cut-off is given here.

How the values were obtained:
Mus musculus [1] = assay: Anticonvulsant activity in ip dosed albino CF-1 mouse assessed as protection against maximal electroshock-induced seizures measured at 0.5 to 2 hrs; assay type: functional; conditions: albino CF-1, ip
Outline: (§1)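 Screened under the NINDS ASP in male albino Carworth Farms No. 1 mice (ip) or male albino Sprague-Dawley rats (ip or po), using MES, 6 Hz (32 mA) and subcutaneous pentylenetetrazol seizure tests. Initial qualitative tests used preset doses (e.g., 30, 50, 100 mg/kg). ED50 values with 95% confidence intervals came from dose–response data collected at the time of peak effect.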

Mus musculus [2] = assay: Anticonvulsant activity in albino CF-1 mouse assessed as protection against maximal electroshock-induced seizures at 100 mg/kg, ip; assay type: functional, organism-based; design: dose 100 mg/kg; outline: as §1
Mus musculus [3] = assay: Anticonvulsant activity in ip dosed albino CF-1 mouse assessed as protection against maximal electroshock-induced seizures measured at 0.25 to 0.5 hrs; assay type: functional; conditions: albino CF-1, ip; outline: as §1
Rattus norvegicus [4] = assay: Anticonvulsant activity in ip dosed albino Sprague-Dawley rat assessed as protection against maximal electroshock-induced seizures measured at 0.25 to 0.5 hrs; assay type: functional; outline: as §1
Rattus norvegicus [5] = assay: Anticonvulsant activity in po dosed albino Sprague-Dawley rat assessed as protection against maximal electroshock-induced seizures measured at 1 hr; assay type: functional; outline: as §1
[6] = Cytotoxicity against rat embryonic cortical neurons assessed as loss of membrane integrity at 20 uM; conditions: cortical neurone
Rattus norvegicus [7] = species: Rattus norvegicus; assay: Induction of voltage-dependent Na+ channel activation in rat embryonic cortical neurons at 10 uM by whole-cell voltage clamp assay (reference value: - 39 +/- 7.8 mV)
Rattus norvegicus [8] = species: Rattus norvegicus; assay: Activity at Na+ channel in rat embryonic cortical neurons assessed as effect on total macroscopic sodium current at 10 uM by whole-cell voltage clamp assay
Rattus norvegicus [9] = species: Rattus norvegicus; assay: Inhibition of Na+ channel in rat embryonic cortical neurons assessed as hyperpolarizing shift of current at 10 uM by whole-cell voltage clamp assay
Rattus norvegicus [10] = assay: Anticonvulsant activity in ip dosed albino Sprague-Dawley rat assessed as protection against maximal electroshock-induced seizures measured at 0.5 hrs; assay type: functional; outline: as §1

With Cl.NCc1ccc(OCc2ccccc2)cc1 as the compound, how does the ED50 (Mus musculus [1]) read?
The ED50 was > 100 mg/kg.

Which results are given for Cl.NCc1ccc(OCc2cccc(F)c2)cc1?
Activity (Mus musculus [2]): Active; ED50 (Mus musculus [3]): < 100 mg/kg

With Cl.NCc1ccc(OCc2cccc(OC(F)(F)F)c2)cc1 as the compound, how does the ED50 (Rattus norvegicus [4]) read?
Its ED50 is < 30 mg/kg.

Which results are given for Cl.NCc1ccc(OCc2ccccc2OC(F)(F)F)cc1?
ED50 (Rattus norvegicus [5]): 30 mg/kg; Activity [6]: Toxic; V1/2 (Rattus norvegicus [7]): -35.3 mV; Activity (Rattus norvegicus [8]): inactive; Activity (Rattus norvegicus [9]): 15.3 mV; ED50 (Rattus norvegicus [10]): 18 mg/kg
